Data set [1] relates to Calf thymus DNA. In words: Binding affinity to calf thymus DNA assessed as stabilization by measuring change in melting temperature at ratio of 0.1 by UV/vis spectrophotometric. It counts as nucleic-acid assay. To be noted: Bos taurus.
Data set [2] deals with Calf thymus DNA. In words: Binding affinity to calf thymus DNA assessed as stabilization by measuring change in melting temperature at ratio of 0.2 by UV/vis spectrophotometric. It counts as nucleic-acid assay. To be noted: Bos taurus.
Data set [3] can be described thus: Drug uptake in human A549 cells assessed as increase in intracellular boron concentration measured per cell at 30 uM measured after 24 hrs by ICP-MS analysis. In kind it is ADME, cell-based. To be noted: a549, 24 h. The method, boiled down: (§1)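 Cells seeded at 5 × 10^5/well and grown overnight at 37 °C, 5% CO2, normoxic. A549 in DMEM/10% FBS; HeLa S3 in MEM/10% FBS. Exposed to 30 μM compound for 24 h. Cells washed with PBS ×3 and digested in 60% HNO3 for 24 h at room temperature, then diluted, centrifuged and filtered. Total boron (10B+11B) measured by ICP-MS and normalized per cell from hemocytometer counts of a parallel well. Mean ± SD of triplicates.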

Data set [4] concerns Calf thymus DNA. The data set can be described thus: Binding affinity to calf thymus DNA assessed as stabilization by measuring change in melting temperature at ratio of 1 by UV/vis spectrophotometric. In kind it is nucleic-acid assay. The note with it: Bos taurus.
The subject of data set [5] is Calf thymus DNA. The data set can be described thus: Binding affinity to calf thymus DNA assessed as stabilization by measuring change in melting temperature at ratio of 5 by UV/vis spectrophotometric. In kind it is nucleic-acid assay. To be noted: Bos taurus.
A short description of data set [6]: Drug uptake in human A549 cells assessed as increase in intracellular boron atoms at 30 uM measured after 24 hrs by ICP-MS analysis. It counts as ADME, cell-based. The note with it: a549, 24 h. The method, boiled down:
as §1

The nature of data set [7]: Drug uptake in human HeLa S3 cells assessed as increase in intracellular boron concentration measured per cell at 30 uM measured after 24 hrs by ICP-MS analysis. In kind it is ADME, cell-based. The note with it: hela s3, 24 h. In outline: as §1

The structures appear in SMILES notation.

Regarding `NCCCCNCCCN`, the ΔTm in data set [1] was determined as 7 °C; in data set [2], 12 °C.
Regarding `c1cc(CN2CCNCCNCCNCC2)cc(B2OC3(CCCCC3)C3(CCCCC3)O2)c1`, in data set [3], the Drug uptake result is “Active”. Further, the ΔTm in data set [4] amounted to 1 °C; in data set [5], 6 °C.
As for `c1cc(CN2CCNCCNCC2)cc(B2OC3(CCCCC3)C3(CCCCC3)O2)c1`, the Drug uptake result in data set [6] and in data set [3] was “Active” each time.
On to `c1cc(B2OC3(CCCCC3)C3(CCCCC3)O2)ccc1CN1CCNCCNCC1`, for which, in data set [6], the Drug uptake entry is given as “Active”.
As to `c1cc(B2OC3(CCCCC3)C3(CCCCC3)O2)ccc1CN1CCNCCNCCNCCNCC1`, the Drug uptake in data set [7] was > 2.5 fmol; in data set [3], “Active”. The figures for the ΔTm in data set [4] and in data set [5] were 3 °C and 8 °C, respectively.

The term ΔTm denotes the change in melting temperature against a reference sample.

These data come from ChEMBL document CHEMBL5214904, “Design, Synthesis, and Biological Evaluation of Boron-Containing Macrocyclic Polyamines and Their Zinc(II) Complexes for Boron Neutron Capture Therapy” (J Med Chem, 2021).
